Assay results as given in ChEMBL document CHEMBL4706770, “SD-91 as A Potent and Selective STAT3 Degrader Capable of Achieving Complete and Long-Lasting Tumor Regression” (ACS Med Chem Lett, 2021).
pKd: −log10 of the molar value. Calls of active or inactive are those of the source. The calls are words filed in the database; no cut-off is given here.

What was measured:
[1] = target: T1, Signal transducer and activator of transcription 4 (Homo sapiens, UniProt Q14765); experiment: Binding affinity to human recombinant STAT4 assessed as dissociation constant incubated for 15 mins by biolayer interferometry
T1 sequence (Q14765 whole entry): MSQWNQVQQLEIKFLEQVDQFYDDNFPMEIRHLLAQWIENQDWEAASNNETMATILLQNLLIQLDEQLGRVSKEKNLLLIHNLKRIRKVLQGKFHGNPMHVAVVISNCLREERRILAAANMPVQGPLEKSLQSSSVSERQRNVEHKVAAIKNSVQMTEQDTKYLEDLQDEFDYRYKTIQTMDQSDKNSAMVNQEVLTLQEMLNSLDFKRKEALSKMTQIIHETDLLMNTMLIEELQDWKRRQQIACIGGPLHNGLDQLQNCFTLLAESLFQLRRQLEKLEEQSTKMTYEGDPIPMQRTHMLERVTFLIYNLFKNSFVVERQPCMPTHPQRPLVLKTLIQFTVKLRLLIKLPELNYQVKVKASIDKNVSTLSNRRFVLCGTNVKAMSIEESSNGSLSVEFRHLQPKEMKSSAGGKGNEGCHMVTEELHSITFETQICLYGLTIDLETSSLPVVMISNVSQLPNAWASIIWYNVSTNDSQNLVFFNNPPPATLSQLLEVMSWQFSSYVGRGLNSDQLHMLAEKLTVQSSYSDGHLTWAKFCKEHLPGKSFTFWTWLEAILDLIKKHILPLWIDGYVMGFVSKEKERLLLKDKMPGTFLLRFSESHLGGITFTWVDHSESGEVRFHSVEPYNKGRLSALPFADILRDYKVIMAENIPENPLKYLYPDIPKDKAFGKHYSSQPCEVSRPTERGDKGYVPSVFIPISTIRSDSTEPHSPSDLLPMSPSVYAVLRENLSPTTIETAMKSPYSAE
Summary of the method: (§1)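 Biolayer interferometry with recombinant human STAT1, STAT2, STAT3, STAT4, STAT5A, STAT5B or STAT6 proteins containing their SH2 domain. Compound run in 2× serial dilutions from 200 nM. Kd taken from steady-state fitting of equilibrium responses against concentration using a 1:1 binding model.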

[2] = Stability of the compound in PEG400/phosphate buffer saline measured upto 100 hrs by LC/MS/MS analysis; type: physicochemical
Summary of the method: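 Compound incubated at room temperature in dosing vehicle (10% PEG400/90% phosphate buffered saline); percentages of parent and conversion products determined at time points up to 96 h.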

[3] = target: T2, Signal transducer and activator of transcription 1-alpha/beta (Homo sapiens, UniProt P42224); experiment: Binding affinity to human recombinant STAT1 assessed as dissociation constant incubated for 15 mins by biolayer interferometry; summary of the method: as §1
T2 sequence (P42224 whole entry): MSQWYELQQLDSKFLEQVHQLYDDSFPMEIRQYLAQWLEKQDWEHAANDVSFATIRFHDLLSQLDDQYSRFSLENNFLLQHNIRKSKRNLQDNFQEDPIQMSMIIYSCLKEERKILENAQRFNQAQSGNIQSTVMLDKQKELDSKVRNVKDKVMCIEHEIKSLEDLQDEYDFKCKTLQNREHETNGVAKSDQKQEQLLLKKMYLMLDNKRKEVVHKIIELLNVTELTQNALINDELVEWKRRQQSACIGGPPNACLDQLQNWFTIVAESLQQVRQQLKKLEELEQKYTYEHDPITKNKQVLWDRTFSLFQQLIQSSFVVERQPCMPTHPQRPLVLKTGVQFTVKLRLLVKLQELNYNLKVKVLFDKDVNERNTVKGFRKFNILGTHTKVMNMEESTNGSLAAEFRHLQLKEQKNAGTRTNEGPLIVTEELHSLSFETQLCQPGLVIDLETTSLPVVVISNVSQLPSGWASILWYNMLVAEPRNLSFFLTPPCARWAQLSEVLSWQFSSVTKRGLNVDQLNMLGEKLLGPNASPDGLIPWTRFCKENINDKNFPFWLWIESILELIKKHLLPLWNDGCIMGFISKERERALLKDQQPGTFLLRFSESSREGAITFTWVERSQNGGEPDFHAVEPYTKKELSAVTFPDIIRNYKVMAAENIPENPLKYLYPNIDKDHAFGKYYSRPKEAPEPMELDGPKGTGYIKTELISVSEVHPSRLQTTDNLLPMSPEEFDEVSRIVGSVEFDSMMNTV

[4] = Stability of the compound in complete cell culture medium measured upto 100 hrs by LC/MS/MS analysis; type: physicochemical
Summary of the method: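 Compound incubated at 37 °C in the cell culture media used for cellular assays; percentages of parent and conversion products determined at time points up to 96 h.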

[5] = target: Protein cereblon/Signal transducer and activator of transcription 6 (Homo sapiens) (UniProt P42226+Q96SW2); experiment: In vivo protac activity at CRBN/STAT6 degradation in SCID mouse xenografted with human MOLM16 cells assessed as reduction in STAT6 in tumor tissue at 50 mg/kg, iv measured after 24 hrs by immunoblotting analysis; type: functional, organism-based
Chain of Protein cereblon/Signal transducer and activator of transcription 6 (Homo sapiens) (P42226 2-847 limits assumed): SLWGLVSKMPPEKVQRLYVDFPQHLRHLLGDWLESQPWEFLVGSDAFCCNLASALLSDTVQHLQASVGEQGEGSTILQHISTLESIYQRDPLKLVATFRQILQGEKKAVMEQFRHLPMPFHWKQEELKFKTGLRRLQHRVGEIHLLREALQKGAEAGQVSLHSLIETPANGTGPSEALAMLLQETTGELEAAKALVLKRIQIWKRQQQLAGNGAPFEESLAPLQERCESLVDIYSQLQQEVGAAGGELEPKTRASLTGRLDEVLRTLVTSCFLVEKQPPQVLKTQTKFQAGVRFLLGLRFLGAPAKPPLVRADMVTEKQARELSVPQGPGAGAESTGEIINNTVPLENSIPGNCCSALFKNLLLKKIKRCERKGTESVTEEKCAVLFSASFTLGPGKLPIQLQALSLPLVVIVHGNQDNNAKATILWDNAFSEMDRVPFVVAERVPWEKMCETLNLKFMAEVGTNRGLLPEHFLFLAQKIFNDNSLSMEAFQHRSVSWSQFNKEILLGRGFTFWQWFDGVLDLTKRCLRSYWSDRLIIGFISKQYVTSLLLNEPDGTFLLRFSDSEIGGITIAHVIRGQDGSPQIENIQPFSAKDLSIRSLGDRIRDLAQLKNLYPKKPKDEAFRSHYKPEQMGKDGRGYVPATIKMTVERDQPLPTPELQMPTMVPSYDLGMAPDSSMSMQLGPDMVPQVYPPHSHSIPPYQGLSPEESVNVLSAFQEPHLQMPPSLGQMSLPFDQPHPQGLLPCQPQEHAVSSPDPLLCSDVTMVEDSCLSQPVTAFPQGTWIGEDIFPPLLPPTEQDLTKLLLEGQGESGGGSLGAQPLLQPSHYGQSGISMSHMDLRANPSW
Chain of Protein cereblon/Signal transducer and activator of transcription 6 (Homo sapiens) (Q96SW2 whole entry partner): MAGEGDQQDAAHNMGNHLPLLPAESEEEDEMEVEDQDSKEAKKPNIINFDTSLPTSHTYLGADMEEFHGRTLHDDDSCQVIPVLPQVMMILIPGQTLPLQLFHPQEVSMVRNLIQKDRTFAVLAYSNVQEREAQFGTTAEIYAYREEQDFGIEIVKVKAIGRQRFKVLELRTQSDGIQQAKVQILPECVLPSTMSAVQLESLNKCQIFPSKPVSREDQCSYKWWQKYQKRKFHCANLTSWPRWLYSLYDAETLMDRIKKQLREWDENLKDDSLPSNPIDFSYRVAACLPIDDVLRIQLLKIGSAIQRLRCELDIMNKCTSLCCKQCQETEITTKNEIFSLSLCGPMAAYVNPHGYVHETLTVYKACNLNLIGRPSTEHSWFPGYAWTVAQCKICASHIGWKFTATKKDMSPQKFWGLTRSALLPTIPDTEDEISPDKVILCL
Summary of the method: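 SCID mice bearing MOLM-16 tumors given a single iv dose of 50 mg/kg or dosing vehicle. Tumor lysates immunoblotted for STAT3, STAT1 and STAT6 at time points from 1 h to at least 24 h.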

[6] = (§2) Drug uptake in SCID mouse xenografted with human MOLM16 cells assessed as (2-(((5S,8S,10aR)-8-(((S)-5-amino-1-(benzhydrylamino)-1,5-dioxopentan-2-yl)carbamoyl)-3-(8-(2-(2,6-dioxopiperidin-3-yl)-1-oxoisoindolin-4-yl)oct-7-yno yl)-6-oxodecahydropyrrolo[1,2-a][1,5]diazocin-5-yl)carbamoyl)-1H-indole-5-carbonyl)phosphonic acid level in plasma at 50 mg/kg, iv measured after 6 hrs by LC-MS/MS; type: ADME, organism-based; conditions: in vivo
Summary of the method: (§3)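 SCID mice bearing MOLM-16 xenografts given a single iv dose of 50 mg/kg. Concentrations of parent and hydrolysis product measured in plasma (ng/mL) and tumor tissue (ng/g) at 1, 6 and 24 h.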

[7] = (§4) Drug metabolism in buffer pH 4 assessed as conversion to (2-(((5S,8S,10aR)-8-(((S)-5-amino-1-(benzhydrylamino)-1,5-dioxopentan-2-yl)carbamoyl)-3-(8-(2-(2,6-dioxopiperidin-3-yl)-1-oxoisoindolin-4-yl)oct-7-ynoyl)-6-oxodecahydropyrrolo[1,2-a][1,5]diazocin-5-yl)carbamoyl)-1H-indole-5-carbonyl)phosphonic acid by measured after 2 days at 37 degC by LC/MS/MS analysis; conditions: time 2.0 day
Summary of the method: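 Parent compound incubated in buffer at pH 4 or pH 8, at room temperature or 37 °C. Percentages of the parent, the hydrolysis product and the glutarimide ring-opened product followed over time, up to 96 h.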

[8] = as §4, with “metabolism” for “metabolism in”, “96 hrs” for “2 days”
[9] = as §2, with “after 24” for “after 6”; type: ADME, organism-based; conditions: in vivo; summary of the method: as §3

NC(=O)CC[C@H](NC(=O)[C@@H]1CC[C@@H]2CCN(C(=O)CCCCCC#Cc3cccc4c3CN(C3CCC(=O)NC3=O)C4=O)C[C@H](NC(=O)c3cc4cc(C(=O)P(=O)(O)O)ccc4[nH]3)C(=O)N21)C(=O)NC(c1ccccc1)c1ccccc1 (some centres undefined)
pKd [1]: < 8.00
Stabilty [2]: Stable
pKd [3]: < 8.00
Stabilty [4]: Stable

NC(=O)CC[C@H](NC(=O)[C@@H]1CC[C@@H]2CCN(C(=O)CCCCCC#Cc3cccc4c3CN(C3CCC(=O)NC3=O)C4=O)C[C@H](NC(=O)c3cc4cc(C(F)(F)P(=O)(O)O)ccc4[nH]3)C(=O)N21)C(=O)NC(c1ccccc1)c1ccccc1 (some centres undefined)
Activity [5]: inactive
Drug uptake [6]: 25560 ng/mL
Drug metabolism [7]: 50%
Drug metabolism [8]: 25%
Drug uptake [9]: 305 ng/mL
